# According to ChEMBL document CHEMBL1138739, “Synthesis, nicotinic acetylcholine receptor binding, and antinociceptive properties of 2'-fluoro-3'-(substituted phenyl)deschloroepibatidine analogues. Novel nicotinic antagonist” (J Med Chem, 2004):
# Activity calls are given as the source filed them.
# Key:
# Mus musculus [1] = experiment: Antinociceptive response was determined in mice at a dose 10 mg/kg using tail flick method; type: functional
# How it was run: (§1)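 Mice; epibatidine analogues given i.t., tail-flick (D'Amour–Smith) latency read 5 min later. Baseline 2–4 s, 10 s cutoff. %MPE = [(test − control)/(10 − control)] × 100. Eight to twelve mice per dose, at least four doses for dose–response; ED50 with confidence limits, or percent effect at a single dose.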
# Mus musculus [2] = species: Mus musculus; experiment: Antinociceptive response was determined in mice using tail flick method; type: functional; how it was run: as §1
# Mus musculus [3] = experiment: Percent effect on the body temperature was measured at a dose of 5 mg/kg; type: functional
# Mus musculus [4] = species: Mus musculus; experiment: Antinociceptive response was determined in mice using spontaneous activity method; type: functional
# How it was run: (§2)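 Mice given 0.9% saline or analogue sc and put in individual photocell activity cages 5 min later. Beam interruptions counted over the next 10 min. ED50 with confidence limits, or percent effect at a single dose.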
# Mus musculus [5] = species: Mus musculus; experiment: Antinociceptive response was determined in mice using hot plate flick method; type: functional
# How it was run: (§3)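 Mice, 8 per dose, given analogues sc and placed on a 55.0 °C hot plate 5 min later. Two control latencies at least 10 min apart, normally 8–12 s. Endpoint is paw lick or jump. %MPE = [(test − control)/(40 − control)] × 100. ED50 with confidence limits, or percent effect at a single dose.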
# Mus musculus [6] = experiment: Antinociceptive response was determined in mice at a dose of 10 mg/kg using hot plate flick method; type: functional; how it was run: as §3
# [7] = molecular target: Neuronal acetylcholine receptor; alpha4/beta2 (Rattus norvegicus, UniProt P09483+P12390); experiment: Inhibition of alpha beta[3H]epibatidine binding to Nicotinic acetylcholine receptor alpha4-beta2 of rat cerebral cortex; type: tissue-based
# Mus musculus [8] = experiment: Antinociceptive response was determined in mice at a dose of 10 mg/kg using hypothermia method; type: functional
# How it was run: (§4)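 Rectal temperature in mice by thermistor probe inserted 24 mm, read just before and at several times after sc saline or analogue. ED50 with confidence limits, or change at a single dose.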
# Mus musculus [9] = experiment: Antinociceptive response was determined in mice at a dose 15 mg/kg using tail flick method; type: functional; how it was run: as §1
# [10] = molecular target: Neuronal acetylcholine receptor subunit alpha-7 (Rattus norvegicus, UniProt Q05941); experiment: Inhibition of [125I]-iodo-MLA binding to Nicotinic acetylcholine receptor alpha-7 of rat cerebral cortex; type: tissue-based
# Mus musculus [11] = experiment: Antinociceptive response was determined in mice at a dose of 15 mg/kg using hot plate flick method; type: functional; how it was run: as §3
# Mus musculus [12] = experiment: Percent effect on the body temperature was measured at a dose of 1 mg/kg; type: functional
# Mus musculus [13] = experiment: Percent effect on the body temperature was measured at a dose of 10 mg/kg; type: functional
# Mus musculus [14] = experiment: Antinociceptive response was determined in mice at a dose of 10 mg/kg using spontaneous activity method; type: functional; how it was run: as §2
# Mus musculus [15] = species: Mus musculus; experiment: Antinociceptive response was determined in mice using hypothermia method; type: functional; how it was run: as §4
# Mus musculus [16] = experiment: Antinociceptive response was determined in mice at a dose of 1 mg/kg using hot plate flick method; type: functional
# Sequence of Neuronal acetylcholine receptor; alpha4/beta2 (P09483 whole entry): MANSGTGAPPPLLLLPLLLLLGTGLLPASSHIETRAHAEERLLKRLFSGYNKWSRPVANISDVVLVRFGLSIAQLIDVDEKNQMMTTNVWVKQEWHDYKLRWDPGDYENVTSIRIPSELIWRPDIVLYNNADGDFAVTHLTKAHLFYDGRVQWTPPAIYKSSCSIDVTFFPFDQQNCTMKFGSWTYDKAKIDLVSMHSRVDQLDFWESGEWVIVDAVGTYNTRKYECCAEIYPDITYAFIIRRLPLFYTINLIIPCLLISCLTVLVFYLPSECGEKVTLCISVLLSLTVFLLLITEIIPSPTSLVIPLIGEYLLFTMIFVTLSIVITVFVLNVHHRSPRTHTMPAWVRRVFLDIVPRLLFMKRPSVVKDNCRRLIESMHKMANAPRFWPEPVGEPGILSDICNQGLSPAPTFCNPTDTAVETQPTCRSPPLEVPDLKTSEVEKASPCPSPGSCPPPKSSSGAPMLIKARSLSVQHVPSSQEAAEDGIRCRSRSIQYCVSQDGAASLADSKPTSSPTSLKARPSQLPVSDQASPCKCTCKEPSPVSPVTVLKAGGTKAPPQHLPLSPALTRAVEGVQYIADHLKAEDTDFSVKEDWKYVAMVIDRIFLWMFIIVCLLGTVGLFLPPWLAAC
# Sequence of Neuronal acetylcholine receptor; alpha4/beta2 (P12390 whole entry): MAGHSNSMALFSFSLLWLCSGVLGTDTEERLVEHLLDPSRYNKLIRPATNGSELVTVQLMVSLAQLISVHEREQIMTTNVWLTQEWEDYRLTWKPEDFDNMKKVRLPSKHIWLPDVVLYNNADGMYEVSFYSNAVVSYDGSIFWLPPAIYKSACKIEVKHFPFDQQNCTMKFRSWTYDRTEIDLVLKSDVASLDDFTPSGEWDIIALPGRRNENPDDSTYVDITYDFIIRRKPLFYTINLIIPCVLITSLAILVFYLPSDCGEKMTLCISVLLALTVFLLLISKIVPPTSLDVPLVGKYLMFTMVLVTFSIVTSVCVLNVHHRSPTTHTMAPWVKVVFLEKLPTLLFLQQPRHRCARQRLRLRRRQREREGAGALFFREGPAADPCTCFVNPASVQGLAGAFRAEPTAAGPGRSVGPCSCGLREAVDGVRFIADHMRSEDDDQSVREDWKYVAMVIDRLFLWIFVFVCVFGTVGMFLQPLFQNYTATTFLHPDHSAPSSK
# Sequence of Neuronal acetylcholine receptor subunit alpha-7 (Q05941 whole entry): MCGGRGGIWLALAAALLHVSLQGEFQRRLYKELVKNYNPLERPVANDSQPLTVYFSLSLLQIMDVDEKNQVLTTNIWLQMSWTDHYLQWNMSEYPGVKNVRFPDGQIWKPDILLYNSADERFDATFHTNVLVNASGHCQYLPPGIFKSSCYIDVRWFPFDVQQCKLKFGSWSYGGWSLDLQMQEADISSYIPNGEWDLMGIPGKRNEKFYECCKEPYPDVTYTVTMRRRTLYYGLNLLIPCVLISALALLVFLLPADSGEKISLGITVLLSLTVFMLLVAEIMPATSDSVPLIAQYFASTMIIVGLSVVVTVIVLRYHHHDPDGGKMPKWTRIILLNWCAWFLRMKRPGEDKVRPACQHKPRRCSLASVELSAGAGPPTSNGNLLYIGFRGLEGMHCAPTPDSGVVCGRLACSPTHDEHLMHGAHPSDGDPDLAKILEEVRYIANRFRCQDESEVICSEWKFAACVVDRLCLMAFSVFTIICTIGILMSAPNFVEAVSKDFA
Compound,Response (Mus musculus [1]),AD50 (Mus musculus [2]),ED50 (Mus musculus [4]),AD50 (Mus musculus [5]),ED50 (Mus musculus [6]),Ki [7],Response (Mus musculus [8]),further results
Nc1cccc(-c2cc(C3CC4CCC3N4)cnc2F)c1 (centres undefined),1%,0.009 mg/kg,8.5 mg/kg,0.82 mg/kg,4 mg/kg,0.16 nM,0%,Body temperature (Mus musculus [3]): 5%
Fc1ncc(C2CC3CCC2N3)cc1-c1ccccc1 (stereo in doubt; (-)-5a),,0.08 mg/kg,,0.7 mg/kg,10 mg/kg,0.26 nM,,Response (Mus musculus [9]): 5%; Ki [10]: > 2000 nM; Response (Mus musculus [8]; 10 mg/kg): -0.8%
Fc1ncc(C2CC3CCC2N3)cc1-c1ccccc1 (racemic),,0.5 mg/kg,4.7 mg/kg,1.2 mg/kg,,,,"Response (Mus musculus [9]): 3%; Ki [10]: > 2000 nM; ED50 (Mus musculus [11]; Mus musculus, read-out: ED50): 4 mg/kg; Response (Mus musculus [8]; 10 mg/kg): -0.5%"
Fc1ccc(C2CC3CCC2N3)cn1 (centres undefined),,,,,,0.02 nM,,
"Fc1ncc(C2CC3CCC2N3)cc1-c1ccccc1 (single isomer, unassigned; (+))",,1 mg/kg,,2.4 mg/kg,,,,Response (Mus musculus [9]): 7%; Ki [10]: > 2000 nM; ED50 (Mus musculus [11]; dose 15 mg/kg): 8 mg/kg; Response (Mus musculus [8]; 10 mg/kg): -0.4%
Fc1ccc(-c2cc(C3CC4CCC3N4)cnc2F)cc1 (centres undefined),2%,0.0005 mg/kg,2 mg/kg,0.23 mg/kg,15 mg/kg,0.02 nM,10%,Body temperature (Mus musculus [12]): inactive
Nc1ccc(-c2cc(C3CC4CCC3N4)cnc2F)cc1 (centres undefined),2%,0.005 mg/kg,6 mg/kg,1.8 mg/kg,10 mg/kg,0.09 nM,0%,Body temperature (Mus musculus [3]): 0%
Fc1ncc(C2CC3CCC2N3)cc1-c1ccc(Cl)cc1 (centres undefined),2%,0.0003 mg/kg,,0.26 mg/kg,7 mg/kg,0.04 nM,0%,Body temperature (Mus musculus [13]): 0%; Response (Mus musculus [14]): 50%
Fc1cccc(-c2cc(C3CC4CCC3N4)cnc2F)c1 (centres undefined),,0.005 mg/kg,0.36 mg/kg,,,,,Body temperature (Mus musculus [12]): 0%; ED50 (Mus musculus [2]): 3.5 mg/kg; ED50 (Mus musculus [15]): 1.8 mg/kg; ED50 (Mus musculus [5]): 3.3 mg/kg; AD50 (Mus musculus [16]): 20 mg/kg
COc1cccc(-c2cc(C3CC4CCC3N4)cnc2F)c1 (centres undefined),0%,0.008 mg/kg,6 mg/kg,2 mg/kg,8 mg/kg,0.12 nM,0%,Body temperature (Mus musculus [13]): 0%
Clc1ccc([C@H]2C[C@@H]3CC[C@H]2N3)cn1 [(-)-EPIBATIDINE],,,,,,,,ED50 (Mus musculus [2]): 0.004 mg/kg; ED50 (Mus musculus [15]): 0.001 mg/kg; ED50 (Mus musculus [5]): 0.004 mg/kg
O=[N+]([O-])c1ccc(-c2cc(C3CC4CCC3N4)cnc2F)cc1 (centres undefined),5%,0.003 mg/kg,0.22 mg/kg,0.12 mg/kg,,,,Body temperature (Mus musculus [12]): 0%
COc1ccc(-c2cc(C3CC4CCC3N4)cnc2F)cc1 (centres undefined),2%,0.05 mg/kg,3.6 mg/kg,0.52 mg/kg,16 mg/kg,0.06 nM,0%,Body temperature (Mus musculus [12]): 10%
O=[N+]([O-])c1cccc(-c2cc(C3CC4CCC3N4)cnc2F)c1 (centres undefined),3%,0.0005 mg/kg,6.5 mg/kg,0.13 mg/kg,20 mg/kg,0.05 nM,0%,Body temperature (Mus musculus [3]): 5%
Fc1ncc(C2CC3CCC2N3)cc1-c1cccc(Cl)c1 (centres undefined),3%,0.01 mg/kg,,0.45 mg/kg,14 mg/kg,0.07 nM,0%,Body temperature (Mus musculus [13]): 0%; Response (Mus musculus [14]): 15%
CN1CCC[C@H]1c1cccnc1 [NICOTINE],,,0.5 mg/kg,,,,,ED50 (Mus musculus [2]): 1.3 mg/kg; ED50 (Mus musculus [15]): 1 mg/kg; ED50 (Mus musculus [5]): 0.65 mg/kg
